From ChEMBL document CHEMBL4017532, “Multifunctional Hybrid Compounds Derived from 2-(2,5-Dioxopyrrolidin-1-yl)-3-methoxypropanamides with Anticonvulsant and Antinociceptive Properties” (J Med Chem, 2017)
Calls of active or inactive are those of the source.

How the values were obtained:
Mus musculus [1] = assay: Anticonvulsant activity in Albino Swiss CD-1 mouse assessed as protection against 6 Hz current-induced seizure at 100 mg/kg, ip pretreated up to 0.5 hrs followed by 6 Hz current induction for 3 secs relative to control; type: functional
Mus musculus [2] = assay: Anticonvulsant activity in ip dosed Albino Swiss CD-1 mouse assessed as protection against maximal electroshock-induced seizures pretreated up to 2 hrs followed by 50 Hz current induction for […] measured at time to peak effect; type: functional; details: Swiss CD-1, ip
Mus musculus [3] = assay: Protection index, ratio of TD50 for neurotoxicity in ip dosed Albino Swiss CD-1 mouse to ED50 for ip dosed Albino Swiss CD-1 mouse model of 6 Hz-induced siezures
Outline: (§1)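 Acute neurological toxicity after ip dosing (1% Tween 80 suspension) was assessed in the mouse chimney test. TD50 with 95% confidence limits was derived by probit analysis. Protective index is TD50 from the chimney test divided by ED50 from the MES, scPTZ or 6 Hz test.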

Mus musculus [4] = assay: Anticonvulsant activity in ip dosed Albino Swiss CD-1 mouse assessed as protection against 32 mA current-induced seizure treated up to 2 hrs prior to 6-Hz current induction measured at time to peak effect; type: functional; details: Swiss CD-1, ip
[5] = Neurotoxicity in ip dosed Albino Swiss CD-1 mouse assessed as induction of motor impairment measured up to 60 secs by chimney test; type: toxicity, organism-based; details: in vivo; outline: as §1
Mus musculus [6] = assay: Anticonvulsant activity in Albino Swiss CD-1 mouse assessed as protection against maximal electroshock-induced seizures by measuring time to peak effect at 100 mg/kg, ip pretreated up to 2 hrs followed by 50 Hz current induction for […]; type: functional
Mus musculus [7] = assay: Antinociceptive activity in Albino Swiss CD-1 mouse assessed as inhibition of capsaicin-induced nociception by measuring time spent licking injected paw at 200 mg/kg, ip administered 30 mins mins prior to capsaicin challenge measured for 5 mins relative to control; type: functional; details: Swiss CD-1, ip
Outline: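 Mice (male CD-1, 18–25 g) were pretreated ip 30 min before intraplantar capsaicin. Doses were 25, 50 or 100 mg/kg, or 100, 150 or 200 mg/kg for the reference. Vehicle was 1% Tween 80 at 10 mL/kg. Duration of nociceptive response was scored over 5 min after injection. Data are mean ± SEM of 8–10 mice, by one-way ANOVA with Dunnett's test against vehicle.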

Mus musculus [8] = assay: Antinociceptive activity in Albino Swiss CD-1 mouse assessed as inhibition of formalin-induced neurogenic pain response at 200 mg/kg, ip administered 30 mins before formalin injection measured up to 5 mins relative to control; type: functional; details: Swiss CD-1, ip
Outline: (§2)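 Male CD-1 mice were given test agents ip 30 min before subcutaneous intraplantar formalin. Doses were 12.5, 25 or 50 mg/kg, or 100, 150 or 200 mg/kg for the reference. Vehicle was 1% Tween 80 at 10 mL/kg. Paw licking time was recorded in phase I (0–5 min) and phase II (15–30 min). Data are mean ± SEM of 8–10 mice, by Dunnett's test. ED50 was obtained by log-probit analysis with 95% confidence limits.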

Mus musculus [9] = assay: Analgesic activity in Albino Swiss CD-1 mouse assessed as increase in pain response latency administered at 150 mg/kg, ip treated up to 90 mins prior to tet by hot plate assay; type: functional, organism-based
Outline: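 Male CD-1 mice, 18–25 g, 6–12 per group, given test agents as 1% aqueous Tween 80 suspension ip. Doses were 50, 100 or 150 mg/kg, with morphine hydrochloride at 4 mg/kg as reference. Mice were placed on the hot plate 15, 30, 45, 60 and 90 min after dosing, and latency to pain reaction was recorded.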

Mus musculus [10] = assay: Antiallodynic activity in oxaliplatin-induced Albino Swiss CD-1 mouse model of peripheral neuropathy assessed as elevation in pain sensitivity threshold at 50 mg/kg, ip administered 30 mins prior to oxaliplatin challenge relative to control; type: functional
Outline: (§3)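 Male CD-1 mice, 18–25 g, that had developed oxaliplatin-induced tactile allodynia were dosed ip 30 min before testing. Doses were 25, 50 or 100 mg/kg, or 50, 100 or 150 mg/kg for the reference. Vehicle was 1% aqueous Tween 80. Paw-withdrawal force was measured by von Frey filaments. Data are mean ± SEM, analysed by repeated-measures ANOVA with Dunnett's test against oxaliplatin plus vehicle mice.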

Mus musculus [11] = assay: Antiallodynic activity in oxaliplatin-induced Albino Swiss CD-1 mouse model of peripheral neuropathy assessed as elevation in pain sensitivity threshold at 100 mg/kg, ip administered 30 mins prior to oxaliplatin challenge relative to control; type: functional; outline: as §3
Mus musculus [12] = assay: Antinociceptive activity in Albino Swiss CD-1 mouse assessed as inhibition of formalin-induced neurogenic pain response at 100 mg/kg, ip administered 30 mins before formalin injection measured up to 5 mins relative to control; type: functional; details: Swiss CD-1, ip; outline: as §2
Mus musculus [13] = assay: Antinociceptive activity in Albino Swiss CD-1 mouse assessed as inhibition of formalin-induced neurogenic pain response at 150 mg/kg, ip administered 30 mins before formalin injection measured up to 5 mins relative to control; type: functional; details: Swiss CD-1, ip; outline: as §2
Mus musculus [14] = assay: Anticonvulsant activity in Albino Swiss CD-1 mouse assessed as inhibition of pentylenetetrazole-induced seizures by measuring time to peak effect at 100 mg/kg, ip administered up to 2 hrs prior to PTZ induction measured for 30 mins; type: functional
Mus musculus [15] = assay: Antiallodynic activity in oxaliplatin-induced Albino Swiss CD-1 mouse model of peripheral neuropathy assessed as elevation in pain sensitivity threshold at 150 mg/kg, ip administered 30 mins prior to oxaliplatin challenge relative to control; type: functional; outline: as §3
Mus musculus [16] = assay: Anticonvulsant activity in Albino Swiss CD-1 mouse assessed as protection against 6 Hz current-induced seizure at 100 mg/kg, ip pretreated up to 2 hrs followed by 6 Hz current induction for 3 secs relative to control; type: functional
[17] = Retention time of the compound by LC-MS method
Liver [18] = assay: Drug level in human liver microsomes treated with 1-{1-[4-(4-Trifluoromethylphenyl)piperazin-1-yl]-3-methoxy-1-oxopropan-2-yl}pyrrolidine-2,5-dione preincubated for 5 mins followed by NADPH addition measured after 2 hrs by LC-MS method; type: ADME, microsome
Cytochrome P450 3A4 = Cytochrome P450 3A4 (Homo sapiens, UniProt P08684); assay: Inhibition of human CYP3A4 assessed as reduction in luciferin-PPXE conversion to D-luciferin at 12.5 to 25 uM by luminescence assay; type: ADME
Sequence of Cytochrome P450 3A4 (P08684 whole entry): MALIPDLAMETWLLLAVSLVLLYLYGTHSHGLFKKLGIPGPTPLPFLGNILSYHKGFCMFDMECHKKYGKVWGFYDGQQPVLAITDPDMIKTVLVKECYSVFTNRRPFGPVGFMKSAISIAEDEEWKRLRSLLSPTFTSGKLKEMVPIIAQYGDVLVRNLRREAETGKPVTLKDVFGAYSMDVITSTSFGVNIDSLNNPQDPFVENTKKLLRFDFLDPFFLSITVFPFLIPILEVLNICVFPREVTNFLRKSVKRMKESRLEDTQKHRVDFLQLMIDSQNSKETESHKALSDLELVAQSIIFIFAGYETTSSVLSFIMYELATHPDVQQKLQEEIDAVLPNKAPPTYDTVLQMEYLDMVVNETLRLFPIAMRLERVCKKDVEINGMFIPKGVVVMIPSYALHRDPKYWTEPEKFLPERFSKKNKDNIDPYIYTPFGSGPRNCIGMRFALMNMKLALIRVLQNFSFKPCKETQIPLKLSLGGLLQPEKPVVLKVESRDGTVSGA
Outline: (§4)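 P450-Glo luminescence assays used recombinant human CYP3A4 or CYP2D6 with conversion of luciferin-PPXE to D-luciferin. Ketoconazole (CYP3A4) and quinidine (CYP2D6) served as reference inhibitors.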

Mus musculus [19] = assay: Anticonvulsant activity in Albino Swiss CD-1 mouse assessed as protection against maximal electroshock-induced seizures at 100 mg/kg, ip pretreated up to 2 hrs followed by 50 Hz current induction for […] relative to control; type: functional
Mus musculus [20] = assay: Protection index, ratio of TD50 for neurotoxicity in ip dosed Albino Swiss CD-1 mouse to ED50 for ip dosed maximal electroshock induced seizure Albino Swiss CD-1 mouse; outline: as §1
Cytochrome P450 2D6 = Cytochrome P450 2D6 (Homo sapiens, UniProt P10635); assay: Inhibition of human CYP2D6 assessed as reduction in luciferin-PPXE conversion to D-luciferin at 12.5 to 25 uM by luminescence assay; type: ADME; outline: as §4
Sequence of Cytochrome P450 2D6 (P10635 whole entry): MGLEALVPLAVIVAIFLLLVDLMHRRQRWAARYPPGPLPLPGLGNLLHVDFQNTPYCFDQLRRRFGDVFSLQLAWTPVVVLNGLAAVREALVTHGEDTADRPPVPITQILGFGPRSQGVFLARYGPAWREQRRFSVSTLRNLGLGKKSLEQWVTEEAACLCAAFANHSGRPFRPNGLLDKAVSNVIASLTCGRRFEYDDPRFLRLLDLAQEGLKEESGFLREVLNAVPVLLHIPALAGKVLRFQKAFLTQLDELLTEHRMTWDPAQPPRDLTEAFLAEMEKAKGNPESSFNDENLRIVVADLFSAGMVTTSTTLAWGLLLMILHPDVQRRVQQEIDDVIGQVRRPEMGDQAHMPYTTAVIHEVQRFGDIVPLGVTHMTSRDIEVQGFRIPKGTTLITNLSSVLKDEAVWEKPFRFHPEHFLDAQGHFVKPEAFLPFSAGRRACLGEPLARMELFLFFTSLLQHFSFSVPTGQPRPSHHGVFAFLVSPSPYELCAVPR

Mus musculus [21] = assay: Anticonvulsant activity in Albino Swiss CD-1 mouse assessed as inhibition of pentylenetetrazole-induced seizures at 100 mg/kg, ip administered up to 2 hrs prior to PTZ induction measured after 30 mins relative to control; type: functional; set-up: scale not given: the % may be the effect or the level left
Liver [22] = assay: Drug level in human liver microsomes treated with 1-{1-[4-(3-Chlorophenyl)piperazin-1-yl]-3-methoxy-1-oxopropan-2-yl}pyrrolidine-2,5-dione preincubated for 5 mins followed by NADPH addition measured after 2 hrs by LC-MS method; type: ADME, microsome

SMILES | ED50 (Mus musculus [2]) [mg/kg] | Ratio TD50/ED50 (Mus musculus [3]) | ED50 (Mus musculus [4]) [mg/kg] | TD50 at 1 min [5] [mg/kg] | Time (Mus musculus [6]) [h] | Activity (Mus musculus [16]) | Retention time [17] [min] | further results
O=C(C(CO)N1C(=O)CCC1=O)N1CCN(c2cccc(C(F)(F)F)c2)CC1 (configuration not stated) |  |  |  |  |  |  |  | Efficacy (Mus musculus [1]): 50%
COC[C@@H](C(=O)N1CCN(c2ccc(C(F)(F)F)cc2)CC1)N1C(=O)CCC1=O | > 120 | 5 - 6.4 | 37.9 to 49.2 | 243 to 246 | 0.25 to 0.5 |  |  | 
CCCC(CCC)C(=O)O [VALPROIC ACID] |  |  |  | 373 | 0.5 |  |  | inhibition in vivo at 200 mg/kg (Mus musculus [7]): 42.2%; inhibition in vivo at 200 mg/kg (Mus musculus [8]): 29.2%; Activity (Mus musculus [9]): inactive; Activity (Mus musculus [10]): 105%; Activity (Mus musculus [11]): 121%; inhibition in vivo at 100 mg/kg (Mus musculus [12]): 15.7%; inhibition in vivo at 150 mg/kg (Mus musculus [13]): 25.8%; Time (Mus musculus [14]): 0.5 h; Activity (Mus musculus [15]): 151.5%
COCC(C(=O)N1CCN(c2ccc(C)cc2)CC1)N1C(=O)CCC1=O (configuration not stated) |  | 9.6 | 21.1 | 204 | 0.25 | <=75% |  | 
COCC(C(=O)N1C=CN(c2ccc(C(F)(F)F)cc2)CC1)N1C(=O)CCC1=O (configuration not stated) |  |  |  |  |  |  | 6.23 | Drug metabolism (Liver [18]): Metabolite_Detected
COCC(C(=O)N1CCN(C)CC1)N1C(=O)CCC1=O (configuration not stated) |  | >7.3 | 68.2 | > 500 | 0.25 | <=75% |  | 
COCC(C(=O)N1CCN(c2cccc(Cl)c2)CC1)N1C(=O)CCC1=O (configuration not stated) | 79.7 to 87 | 6.9 - 7.3 | 26.1 to 32.7 | 192 to 226 | 0.25 to 0.5 | <=75% | 5.72 | inhibition (INH) (Cytochrome P450 3A4): Not Active; Activity (Mus musculus [19]): <=75%; Ratio TD50/ED50 (Mus musculus [20]): 2.4 - 2.6
COCC(C(=O)N1CCN(c2cccc(C(F)(F)F)c2)CC1)N1C(=O)CCC1=O (configuration not stated) |  |  |  |  |  | <=75% | 6.08 | inhibition (INH) (Cytochrome P450 3A4): Not Active; inhibition (INH) (Cytochrome P450 2D6): Not Active; Activity (Mus musculus [21]): 50%
COCC(C(=O)N1C=CN(c2cccc(Cl)c2)CC1)N1C(=O)CCC1=O (configuration not stated) |  |  |  |  |  |  | 6.04 | Drug metabolism (Liver [22]): Metabolite_Detected
CCC1(C)CC(=O)NC1=O (configuration not stated) [ETHOSUXIMIDE] | > 500 | 3.2 | 222 | 722 | 0.25 |  |  | Time (Mus musculus [14]): 0.25 h
